A short description of assay [1]: Inhibition of peroxynitrite-induced 3-nitrotyrosin formation by HPLC. The format is functional. The method, boiled down: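 Equimolar tyrosine and peroxynitrite with compound at increasing concentrations in 100 mM phosphate buffer pH 7.4, 37 °C for 15 min. Peroxynitrite stock quantified at 302 nm (ε 1670 cm⁻¹ M⁻¹), held on ice ≤30 min after thawing. 3-Nitrotyrosine measured by HPLC; control peroxynitrite plus tyrosine; mean ± SD of 3 independent experiments.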

The test system of assay [2] is Radical scavenging activity. In words: Antioxidant activity assessed as DPPH radical scavenging activity by microplate reader assay. The class given is functional. More on the design: concentration or dose not given beside the values. In a few lines:
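Compounds or ascorbic acid standard added to DPPH radical in methanol, ratio 1:9; incubated dark 37 °C 30 min; absorbance decrease read at 515 nm on plate reader. Blank of DMSO plus DPPH; solvent control taken as 0% scavenging. Triplicate; reported as % decrease in DPPH absorbance, mean ± SD.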

Another assay has as its system Hepatitis C virus. In words: Antiviral activity HCV in replicon cells assessed as inhibition of NS3-4A protease activity by RT-PCR. The format is functional, Hepacivirus hominis. The method, boiled down: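 Replicon cells seeded at 1×10⁴/well; next day incubated at 37 °C with serially diluted agents in DMEM + 2% FBS + 0.5% DMSO for the indicated period. Total RNA extracted, HCV RNA copy number by quantitative RT-PCR; five replicates per point; ribavirin control. Cytotoxicity by MTS viability in same settings; Huh-7 1×10⁴ or HepG2 4×10⁴ cells/well.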
A general note: A replicon is a self-replicating genome or part of one, used to study replication in cells.

We go through 13 compounds from ChEMBL document CHEMBL1154704, “Synthesis, anti-HCV, antioxidant, and peroxynitrite inhibitory activity of fused benzosuberone derivatives” (Eur J Med Chem, 2010).

In brackets after ≈: the same amount, converted by molar mass.

For orientation: IC50 means the concentration at which inhibition is half-maximal. Consider `CCOC(=O)c1cc2c(nc1C)-c1ccccc1CCC2`, for which, in assay [1], inhibition was half-maximal at 329 µM (IC50). Moreover, the Activity in assay [2] stood at 54.4%. In addition, in the assay with Hepatitis C virus, the MIC worked out at 3.58 µg/mL (≈ 12.7 µM).

In assay [1], `c1ccc2c(c1)CCCc1cnc3nc4ccccc4n3c1-2` showed an IC50 of 342 µM. In addition, the Activity in assay [2] turned out to be 28.2%. For the same compound, the MIC in the assay with Hepatitis C virus was determined as 6 µg/mL (≈ 21 µM).

With `c1ccc2c(c1)CCCc1cnc3ncnn3c1-2`, the IC50 in assay [1] was found to be 315 µM. Also, in assay [2], the Activity came to 27.7%. Moreover, the MIC in the assay on Hepatitis C virus is 2.21 µg/mL (≈ 9.35 µM).

In the case of `c1ccc2c(c1)CCCc1c[nH]nc1-2`, half-maximal inhibition in assay [1] (IC50) required 277 µM. The Activity in assay [2] came to 45.4%. In addition, the MIC in the assay on Hepatitis C virus came out at 6.22 µg/mL (≈ 33.8 µM).

Turning to `NC(=O)c1ncn([C@@H]2O[C@H](CO)[C@@H](O)[C@H]2O)n1` [RIBAVIRIN], the MIC in the assay with Hepatitis C virus is 16.1 µg/mL (≈ 66.1 µM).

Turning to `O=C1O[C@H]([C@@H](O)CO)C(O)=C1O`, the Activity in assay [2] worked out at 79%.

For the compound `Cc1c(C)c2c(c(C)c1O)CCC(C)(C(=O)O)O2` (configuration not stated) [TROLOX], 58.4 µM corresponded to half-maximal inhibition in assay [1] (IC50).

On to `CC(=O)c1cc2c(nc1C)-c1ccccc1CCC2`, for which the midpoint of inhibition in assay [1], the IC50, lay at 158 µM. Also, the Activity in assay [2] is 37.2%. For the same compound, in the assay with Hepatitis C virus, the MIC came out at 7.09 µg/mL (≈ 28.2 µM).

Regarding `N#Cc1cc2c([nH]c1=O)-c1ccccc1CCC2`, the IC50 in assay [1] was determined as 291 µM. For the same compound, the Activity in assay [2] was found to be 27.4%. For the same compound, the MIC in the assay with Hepatitis C virus came to 4.45 µg/mL (≈ 18.8 µM).

In turn, `c1ccc2c(c1)CCCc1cnoc1-2` yielded an IC50 in assay [1] of 149 µM. In assay [2], the Activity worked out at 44.1%. Also, the MIC in the assay with Hepatitis C virus amounted to 7.66 µg/mL (≈ 41.4 µM).

Consider `CN(C)/C=C1\CCCc2ccccc2C1=O`, for which, in assay [1], the IC50 was determined as 146 µM. For the same compound, the Activity in assay [2] amounted to 57.9%.

`O=c1cc(-c2ccccc2)nc2n(-c3ccccc3)nc(-c3ccc4c(n3)-c3ccccc3CCC4)n12` gave an IC50 in assay [1] of 349 µM. For the same compound, in assay [2], the Activity was determined as 40%. The MIC in the assay on Hepatitis C virus came out at 1.15 µg/mL (≈ 2.39 µM).

`c1ccc2c(c1)CCCc1ccc(-c3ccc4ccccc4c3)nc1-2` gave an IC50 in assay [1] of 170 µM. Besides, in assay [2], the Activity was 54.2%. Moreover, in the assay with Hepatitis C virus, the MIC was found to be 5.98 µg/mL (≈ 18.6 µM).
